Reference: ChEMBL document CHEMBL1764956, “Inhibitory effects of Mannich bases of heterocyclic chalcones on NO production by activated RAW 264.7 macrophages and superoxide anion generation and elastase release by activated human neutrophils” (Bioorg Med Chem, 2011)

Tests used:
[1] = test system: RAW264.7; assay: Inhibition of LPS/IFNgamma-induced NO production in mouse RAW264.7 cells after 24 hrs by Griess reagent method; type: functional, cell-based; settings: RAW264.7, 24 h
Summary of the method: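 RAW 264.7 cells grown to confluence in 96-well plates (~200,000 cells/well), then given fresh medium with LPS (1 µg mL-1) plus IFN-γ (50 U mL-1); compounds added together with stimulus. Nitrite in medium read at 24 h: Griess reagent (1% sulfanilamide, 0.1% naphthylenediamine, 5% phosphoric acid), OD550, against sodium nitrite standards made in medium. IC50 = 50% inhibition.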

[2] = test system: Neutrophil; assay: Inhibition of FMLP/CB-stimulated superoxide anion generation in human neutrophils treated for 5 mins before FMLP and CB challenge for 10 mins and 3 mins respectively by spectrophotometer analysis; type: functional, cell-based
Summary of the method: (§1)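 Human neutrophils in Ca2+-free HBSS pH 7.4 plus 0.5 mg/ml ferricytochrome c and 1 mM Ca2+. Equilibrated 37 °C 2 min, drug 5 min, cytochalasin B (1 µg/ml) 3 min, then 100 nM FMLP 10 min. SOD-inhibitable ferricytochrome c reduction followed at 550 nm with stirring. Mean ± S.E.M., n = 3–4; IC50 = 50% inhibition.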

[3] = test system: RAW264.7; assay: Cytotoxicity against mouse RAW264.7 cells assessed as cell viability after 4 hrs by MTT assay; type: cell-based; settings: RAW264.7, 4 h
Summary of the method: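 RAW 264.7 macrophages (ATCC) grown in DMEM with 10% heat-inactivated FCS and penicillin/streptomycin at 37 °C, 5% CO2, in 96-well plates. Cells incubated with MTT (5 mg mL-1) for 4 h at 37 °C. Formazan dissolved in acid-SDS. Viability taken from mitochondria-dependent MTT reduction.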

[4] = test system: Neutrophil; assay: Inhibition of FMLP/CB-stimulated elastase release in human neutrophils treated for 5 mins before FMLP/CB challenge using MeO-Suc-Ala-Ala-Pro-Val-p-nitroanilide as a substrate; type: functional, cell-based
Summary of the method: (§2)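 Human neutrophils (6×10^5/ml) with 100 µM MeO-Suc-Ala-Ala-Pro-Val-p-nitroanilide, equilibrated 37 °C 2 min, drug 5 min, then activated by 100 nM FMLP plus 0.5 µg/ml cytochalasin B. Absorbance at 405 nm monitored continuously. Expressed as % of release in drug-free FMLP/CB control. Mean ± S.E.M., n = 3–4; IC50 = 50% inhibition.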

[5] = test system: Neutrophil; assay: Inhibition of FMLP/CB-stimulated elastase release in human neutrophils at 30 uM treated for 5 mins before FMLP/CB challenge using MeO-Suc-Ala-Ala-Pro-Val-p-nitroanilide as a substrate relative to control; type: functional; summary of the method: as §2
[6] = test system: Neutrophil; assay: Inhibition of FMLP/CB-stimulated superoxide anion generation in human neutrophils at 30 uM treated for 5 mins before FMLP and CB challenge for 10 mins and 3 mins respectively by spectrophotometer analysis relative to control; type: functional; summary of the method: as §1
[7] = test system: Neutrophil; assay: Inhibition of FLMP-stimulated Ca2+ mobilization in human neutrophils assessed as maximum intracellular Ca2+ concentration at 10 uM treated for 5 mins before stimulation by fluo-3 AM-based spectrofluorometry; type: functional
Summary of the method: (§3)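 Human neutrophils (dextran sedimentation, Ficoll Hypaque, hypotonic erythrocyte lysis; >98% viable) loaded with 2 µM fluo-3 AM, 37 °C, 45 min, washed, 3×10^6 cells/ml in Ca2+-free HBSS. Stimulated with 0.1 µM FMLP with 1 mM Ca2+, 37 °C, stirring; ex 488/em 520 nm. [Ca2+]i = Kd[(F−Fmin)/(Fmax−F)], Fmax with 0.05% Triton X-100, Fmin with 20 mM EGTA. Mean ± SEM.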

[8] = test system: Neutrophil; assay: Inhibition of FLMP-stimulated Ca2+ mobilization in human neutrophils assessed as time required to decrease half of Ca2+ at 10 uM treated for 5 mins before FLMP challenge by fluo-3 AM-based spectrofluorometry; type: functional, cell-based; summary of the method: as §3

| Compound | IC50 [1] | IC50 [2] | IC50 [3] | IC50 [4] | inhibition at 30 µM [5] | inhibition at 30 µM [6] | Activity [7] | T1/2 [8] |
| --- | --- | --- | --- | --- | --- | --- | --- | --- |
| COc1ccccc1OC(=O)CNC(=O)Cc1ccc(C(=O)c2ccc(C)cc2)n1C [AMTOLMETIN GUACIL] | 51.3 µM |  |  |  |  |  |  |  |
| CCOc1cc(O)c(C(=O)/C=C/c2ccc(C)o2)cc1CN1CCOCC1 | 10.5 µM | 19.9 µM | 91.3 µM |  |  |  |  |  |
| c1ccc2c(c1)[I+]c1ccccc1-2 [DIPHENYLENEIODONIUM] |  | 1.02 µM |  |  |  |  |  |  |
| CCOc1cc(O)c(C(=O)/C=C/c2ccccn2)cc1CN1CCOCC1 | 15.1 µM | 0.89 µM | 0.18 µM | 1.24 µM |  |  |  |  |
| Cc1ccsc1/C=C/C(=O)c1ccc(O)c(CN2CCOCC2)c1 | 1.39 µM | 16.4 µM |  | 18.2 µM |  |  |  |  |
| O=C(/C=C/c1cccnc1)c1ccc(O)c(CN2CCOCC2)c1 | 0.82 µM | 23.5 µM | 53.2 µM |  | 20.4% |  |  |  |
| COc1cc(O)c(C(=O)/C=C/c2ccco2)cc1CN1CCOCC1 | 6.06 µM | 15.8 µM | 1440 µM |  | 17.9% |  |  |  |
| O=C(/C=C/c1ccncc1)c1ccc(CN2CCOCC2)c(O)c1 | 0.055 µM | 1.6 µM | 110 µM | 2.28 µM |  |  |  |  |
| CCOc1cc(O)c(C(=O)/C=C/c2ccco2)cc1CN1CCOCC1 | 16.5 µM |  | 16.9 µM |  |  | 39.9% |  |  |
| Cc1ccsc1/C=C/C(=O)c1cc(CN2CCOCC2)c(O)c(CN2CCOCC2)c1 | 0.44 µM |  | 56.9 µM |  | 15.4% | 33.8% |  |  |
| CC(C)Oc1cc(O)c(C(=O)/C=C/c2cccs2)cc1CN1CCOCC1 | 0.23 µM | 19.4 µM | 47.7 µM |  |  |  |  |  |
| CC(C)=CCOc1ccc(C(=O)/C=C/c2sccc2C)c(O)c1CN1CCOCC1 | 0.93 µM |  | 11 µM |  |  | 21.5% |  |  |
| Cc1ccc(/C=C/C(=O)c2ccc(O)c(CN3CCOCC3)c2)o1 | 1.28 µM | 25.6 µM | 0.006 µM |  |  |  |  |  |
| O=C(/C=C/c1ccccn1)c1cc(CN2CCOCC2)c(O)c(CN2CCOCC2)c1 | 2.52 µM | 14.8 µM | 190 µM | 18.9 µM |  |  |  |  |
| O=C(/C=C/c1ccncc1)c1ccc(O)c(CN2CCOCC2)c1 | 4.14 µM | 8.85 µM | 111 µM | 13.7 µM |  |  |  |  |
| O=C(/C=C/c1ccco1)c1ccc(O)c(CN2CCOCC2)c1 | 0.16 µM |  | 10 µM |  |  | 27.4% | 276.51 nM | 28.1 s |
| COc1cc(O)c(C(=O)/C=C/c2cccs2)cc1CN1CCOCC1 | 3.61 µM | 10.2 µM | 148 µM |  |  |  |  |  |
| O=S(=O)(F)Cc1ccccc1 [PHENYLMETHYLSULFONYLFLUORIDE] |  |  |  | 95 µM |  |  |  |  |
| COc1ccc(C(=O)/C=C/c2ccccn2)c(O)c1CN1CCOCC1 | 1.73 µM | 0.68 µM | 10.8 µM | 0.95 µM |  |  | 208.65 nM | 8.43 s |
| CCOc1cc(O)c(C(=O)/C=C/c2sccc2C)cc1CN1CCOCC1 | 8.13 µM | 19.9 µM | 2060 µM |  |  |  |  |  |
| O=C(/C=C/c1ccccc1)c1ccc(O)c(CN2CCOCC2)c1 | 15.6 µM | 16.6 µM | 35 µM |  | 9.32% |  |  |  |

| Compound | IC50 [1] | IC50 [2] | IC50 [3] | IC50 [4] | inhibition at 30 µM [5] | inhibition at 30 µM [6] | Activity [7] | T1/2 [8] |
| --- | --- | --- | --- | --- | --- | --- | --- | --- |
| CCOc1cc(O)c(C(=O)/C=C/c2cccnc2)cc1CN1CCOCC1 | 15.4 µM | 2.42 µM | 4.46 µM | 3.48 µM |  |  |  |  |
| O=C(/C=C/c1ccco1)c1cccc(O)c1CN1CCOCC1 | 2.5 µM | 18.2 µM | 17.2 µM |  | 39.7% |  |  |  |
| Cc1ccsc1/C=C/C(=O)c1cccc(O)c1CN1CCOCC1 | 3.39 µM | 9.6 µM | 182 µM | 18.6 µM |  |  |  |  |
| COc1ccc(/C=C/C(=O)c2cccnc2)c(CN2CCCCC2)c1O |  | 13 µM |  | 20.1 µM |  |  |  |  |
| O=C(/C=C/c1ccccn1)c1ccc(CN2CCOCC2)c(O)c1CN1CCOCC1 | 0.018 µM | 1.66 µM | 24.3 µM | 1.44 µM |  |  |  |  |
| COc1ccc(/C=C/C(=O)c2ccc(C)cc2)c(CN2CCOCC2)c1O |  | 2.76 µM |  | 6.97 µM |  |  |  |  |
| CC(C)Oc1ccc(C(=O)/C=C/c2cccs2)c(O)c1CN1CCOCC1 | 2.21 µM | 3.39 µM | 34 µM |  |  |  |  |  |
| COc1ccc(/C=C/C(=O)c2cccc(C)c2)c(CN2CCOCC2)c1O |  | 3.16 µM |  | 2.95 µM |  |  |  |  |
| O=C(/C=C/c1cccs1)c1ccc(O)c(CN2CCOCC2)c1 | 0.47 µM | 25.4 µM | 6830 µM |  | 19.3% |  |  |  |
| COc1ccc(/C=C/C(=O)c2cc(CN3CCOCC3)c(OC)cc2O)cc1 | 3.35 µM | 5.77 µM | 1860 µM |  |  |  |  |  |
| COc1cc(O)c(C(=O)/C=C/c2ccccc2)cc1CN1CCOCC1 | 0.2 µM | 2.86 µM | 0.19 µM |  |  |  |  |  |
| COc1ccc(/C=C/C(=O)c2ccco2)c(CN2CCCCC2)c1O |  | 4.18 µM |  |  |  |  |  |  |
| CCOc1cc(O)c(C(=O)/C=C/c2ccccc2)cc1CN1CCOCC1 | 0.29 µM | 3.35 µM | 1.6 µM |  |  |  |  |  |
| O=C(/C=C/c1ccccn1)c1ccc(CN2CCOCC2)c(O)c1 | 0.72 µM | 2.63 µM | 78 µM | 2.47 µM |  |  |  |  |
| COc1ccc(/C=C/C(=O)c2cccs2)c(CN2CCCCC2)c1O |  | 8.32 µM |  |  |  |  |  |  |
| O=C(/C=C/c1cccnc1)c1ccc(CN2CCOCC2)c(O)c1 | 0.23 µM | 5.96 µM |  | 6.66 µM |  |  |  |  |
| COc1cc(O)c(C(=O)/C=C/c2cccnc2)cc1CN1CCOCC1 | 11.8 µM | 2.65 µM | 2810 µM | 4.52 µM |  |  |  |  |
| O=C(/C=C/c1cccs1)c1cccc(O)c1CN1CCOCC1 | 2.49 µM | 10.5 µM | 12.7 µM | 24.3 µM |  |  |  |  |
| O=C(/C=C/c1ccccn1)c1ccc(O)c(CN2CCOCC2)c1O | 1.73 µM | 12.6 µM | 11.4 µM | 21.2 µM |  |  |  |  |
| O=C(/C=C/c1ccccc1)c1cccc(O)c1CN1CCOCC1 | 2.3 µM | 2.81 µM | 9.95 µM | 5.19 µM |  |  |  |  |
| O=C(/C=C/c1ccccn1)c1ccc(O)c(CN2CCOCC2)c1 | 3.41 µM | 15.2 µM | 6.56 µM | 20.9 µM |  |  |  |  |
